The text below walks through data of article PMC12789443 (Nature Communications, 2025).

Test [1] deals with E. coli ATCC25922 persister cells. The experiment in a line: Killing efficacy on persister cells. Conditions: ampicillin 8×MIC. The class given is cell-based.
For test [2], the system named is E. coli ATCC25922. Briefly: Mice wound. The format is in vivo. Conditions: topical, 15 μL of 4 mg/mL every 4 h, 3 times. The essentials: (§1)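 Female ICR mice (6–8 weeks), pentobarbital-anaesthetised (75 mg/kg ip), backs shaved; 6-mm full-thickness punch wounds. Bacteria grown in LB (37 °C, 9 h) and dropped onto wounds in saline: S. aureus 3 × 10^6 or E. coli 1 × 10^8 CFU/mL. Treatment in saline started 24 h post-infection; saline controls. Wound tissue excised 4 h after final application for CFU counts; n = 10.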

Test [3] has as its system S. aureus USA300 LAC. The experiment in a line: In vitro bacterial killing kinetics. The class given is cell-based. Conditions: exponential growth phase; PBGProOx20 2×MIC and 4×MIC, vancomycin 4×MIC.
Test [4] deals with S. aureus USA300 LAC biofilm. Briefly: Anti-biofilm assay. The format is cell-based.
Test [5] deals with S. aureus USA300 LAC. Briefly: Mice wound. As to conditions: topical, 15 μL of 4 mg/mL every 4 h, 3 times. The format is in vivo. The essentials: as §1
Test [6] has as its system S. aureus USA300 LAC. The experiment in a line: Mice subcutaneous infection model. As to conditions: 4 mg/mL every 12 h, 3 times. The format is in vivo.
In test [7] the test system is S. aureus USA300 LAC. The experiment in a line: Mice meningitis model. The class given is in vivo. Conditions: 40 mg/kg intraperitoneal daily, 6 times; saline 17%.
Test [8] relates to S. aureus USA300 persister cells. The experiment in a line: Killing efficacy on persister cells. The class given is cell-based. Conditions: ciprofloxacin 10×MIC.
Test [9] has as its system S. aureus-PBGProOx20-P32, S. aureus-ciprofloxacin-P32. Briefly: Cross resistance. The class given is cell-based. Conditions: 0.5×MIC, P32 bacteria tested against antibiotics.
Test [10] concerns E. coli ATCC25922. Briefly: Mice meningitis model. The format is in vivo. As to conditions: 40 mg/kg intraperitoneal daily, 6 times; saline 17%.
Test [11] deals with E. coli ATCC25922. Briefly: Drug resistance study. The class given is cell-based. Conditions: continuous treatment at 0.5×MIC.
Test [12] deals with E. coli-PBGProOx20-P32, E. coli-moxifloxacin-P32. The experiment in a line: Cross resistance. The class given is cell-based. As to conditions: 0.5×MIC, P32 bacteria tested against antibiotics.
The subject of test [13] is E. coli ATCC25922 biofilm. Briefly: Anti-biofilm assay. The format is cell-based.

For the molecule `CC1(C)S[C@@H]2[C@H](NC(=O)[C@H](N)c3ccccc3)C(=O)N2[C@H]1C(=O)O` [Ampicillin, ampicillin], in test [1], the “persister cell viability under antibiotic” value is reported as “maintained sustained viability”. In the case of `C[C@@H](O)[C@H]1C(=O)N2C(C(=O)O)=C(SCCN=CN)C[C@H]12` [Imipenem, imipenem], the “reduction of bacteria in infected wounds” value in the test with E. coli ATCC25922 [2] amounted to 2.1 logs. In the case of `CN[C@H](CC(C)C)C(=O)N[C@H]1C(=O)N[C@@H](CC(N)=O)C(=O)N[C@H]2C(=O)N[C@H]3C(=O)N[C@H](C(=O)N[C@H](C(=O)O)c4cc(O)cc(O)c4-c4cc3ccc4O)[C@H](O)c3ccc(c(Cl)c3)Oc3cc2cc(c3O[C@@H]2O[C@H](CO)[C@@H](O)[C@H](O)[C@H]2O[C@H]2C[C@](C)(N)[C@H](O)[C@H](C)O2)Oc2ccc(cc2Cl)[C@H]1O` [Vancomycin, vancomycin], the “eradication in time-killing kinetics” value in the test on S. aureus USA300 LAC [3] is given as “unable to eradicate S. aureus”. The “concentration eradicating mature biofilm” value in test [4] is “poor anti-biofilm activity”. Besides, the “reduction of bacteria in infected wounds” value in the test with S. aureus USA300 LAC [5] came out at 1.2 logs. For the same molecule, the “reduction of bacterial load in infected skin” value in the test on S. aureus USA300 LAC [6] is listed as “less than 0.5 log CFU/g”. Also, in the test with S. aureus USA300 LAC [7], the “survival rate, meningitis” value is given as 50%. On to `O=C(O)c1cn(C2CC2)c2cc(N3CCNCC3)c(F)cc2c1=O` [ciprofloxacin], for which, in [8], the “persister cell viability under antibiotic” value is “maintained sustained viability”. The “cross-resistance of bacteria treated for 32 passages” value in test [9] is “acquired resistance to four quinolone antibiotics and ampicillin”. As to `C[C@@H](O)[C@H]1C(=O)N2C(C(=O)O)=C(S[C@@H]3CN[C@H](C(=O)N(C)C)C3)[C@H](C)[C@H]12` [meropenem], the “survival rate, meningitis” value in the test on E. coli ATCC25922 [10] was found to be 100%. Regarding `COc1c(N2C[C@@H]3CCCN[C@@H]3C2)c(F)cc2c(=O)c(C(=O)O)cn(C3CC3)c12` [moxifloxacin], in the test on E. coli ATCC25922 [11], the “increase in MIC after 32 passages” value was 32 fold. In addition, the “cross-resistance of bacteria treated for 32 passages” value in [12] is “acquired resistance to four quinolone antibiotics and ampicillin”. Regarding colistin, in test [13], the “concentration eradicating mature biofilm” value was found to be 256 ×MIC.
